In ChEMBL document CHEMBL3808288, “Identification and in Vivo Evaluation of Liver X Receptor β-Selective Agonists for the Potential Treatment of Alzheimer's Disease” (J Med Chem, 2016):
Values after ≈ are worked out from the molar mass of the structure shown. Active and inactive are the calls of the source. The calls are words filed in the database; no cut-off is given here.

How the values were obtained:
[1] = target: T1, Oxysterols receptor LXR-beta (Homo sapiens) (UniProt P55055); experiment: (§1) Agonist activity at LXRbeta (unknown origin) expressed in human H4 cells co-expressing ABCA1 promoter measured after 48 hrs by cell-based transactivation assay
T1 sequence (whole entry): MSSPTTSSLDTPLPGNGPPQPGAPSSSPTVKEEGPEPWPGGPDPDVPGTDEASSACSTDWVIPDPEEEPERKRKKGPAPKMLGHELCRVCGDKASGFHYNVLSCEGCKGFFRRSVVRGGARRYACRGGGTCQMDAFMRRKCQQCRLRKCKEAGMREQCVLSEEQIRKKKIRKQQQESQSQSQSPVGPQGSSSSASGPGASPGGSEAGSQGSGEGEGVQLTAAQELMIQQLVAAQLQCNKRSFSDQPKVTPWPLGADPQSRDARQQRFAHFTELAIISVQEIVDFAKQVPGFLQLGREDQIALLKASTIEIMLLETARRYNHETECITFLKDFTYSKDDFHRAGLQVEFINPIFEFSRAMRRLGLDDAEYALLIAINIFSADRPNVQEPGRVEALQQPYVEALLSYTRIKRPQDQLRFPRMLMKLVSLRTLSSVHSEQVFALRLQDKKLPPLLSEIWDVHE

[2] = target: T2, Oxysterols receptor LXR-beta (Homo sapiens, UniProt P55055); experiment: as §1
T2 sequence (P55055 whole entry): T1 sequence (whole entry)

[3] = target: T3, Oxysterols receptor LXR-alpha (Homo sapiens) (UniProt Q13133); experiment: (§2) Agonist activity at LXRalpha (unknown origin) expressed in human HepG2 cells co-expressing ABCA1 promoter measured after 48 hrs by cell-based transactivation assay
T3 sequence (whole entry): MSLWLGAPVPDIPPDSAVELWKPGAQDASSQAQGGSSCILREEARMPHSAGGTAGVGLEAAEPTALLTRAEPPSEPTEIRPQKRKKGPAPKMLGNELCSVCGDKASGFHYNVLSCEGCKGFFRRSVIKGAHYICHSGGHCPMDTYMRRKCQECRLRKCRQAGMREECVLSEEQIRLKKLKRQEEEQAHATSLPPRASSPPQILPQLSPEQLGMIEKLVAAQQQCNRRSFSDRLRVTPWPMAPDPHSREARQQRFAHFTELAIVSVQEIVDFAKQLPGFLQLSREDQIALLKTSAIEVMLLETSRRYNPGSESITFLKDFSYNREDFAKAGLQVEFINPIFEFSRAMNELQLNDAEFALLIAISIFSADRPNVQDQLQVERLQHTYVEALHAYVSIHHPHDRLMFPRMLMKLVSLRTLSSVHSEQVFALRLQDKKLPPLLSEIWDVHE

[4] = target: T4, Oxysterols receptor LXR-alpha (Homo sapiens, UniProt Q13133); experiment: as §2
T4 sequence (Q13133 whole entry): T3 sequence (whole entry)

[5] = Solubility of the compound at pH 2; type: physicochemical; settings: buffer
P-gp [6] = experiment: Efflux ratio in MDCK cells expressing rat P-gp assessed as ratio of permeability across basolateral to apical side over apical to basolateral side; type: ADME, cell-based, Canis lupus familiaris; settings: dog, MDCK-MDR1
P-gp [7] = experiment: Efflux ratio in MDCK cells expressing human P-gp assessed as ratio of permeability across basolateral to apical side over apical to basolateral side; type: ADME, cell-based, Canis lupus familiaris; settings: dog, MDCK-MDR1
Rhesus monkey [8] = experiment: Increase in apoE level in CSF of rhesus monkey at 5 mg/kg, po administered for 2 weeks; type: functional, organism-based; settings: Macaca mulatta
Outline: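 Rhesus monkeys were dosed orally once daily for 2 weeks after randomisation on baseline lipids, liver enzymes and liver fat. CSF was taken by lumbar puncture at baseline and at trough after the last dose, and apoE was measured against baseline.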

Rhesus monkey [9] = experiment: Increase in apoE level in plasma of rhesus monkey at 5 mg/kg, po administered for 2 weeks; type: functional, organism-based; settings: Macaca mulatta
Rhesus monkey [10] = experiment: Increase in hepatic fat content in rhesus monkey at 5 mg/kg, po qd for 2 weeks by magnetic resonance spectroscopic imaging method relative to vehicle control; type: ADME, organism-based, Macaca mulatta; settings: in vivo, 336 h
Cynomolgus monkey = experiment: Increase in triglycerides level in cynomolgus monkey liver at >= 3 mg/kg, po qd administered for 2 weeks; type: ADME, organism-based, Macaca fascicularis; settings: in vivo, 336 h

Emax [1] [%]	EC50 [2] [nM]	Emax [3] [%]	EC50 [4] [nM]	solubility [5] [µM]	efflux ratio (P-gp [6])	efflux ratio (P-gp [7])	fold change (FC) (Rhesus monkey [10])	SMILES	Activity (Rhesus monkey [8])	Activity (Rhesus monkey [9])	Activity (Cynomolgus monkey)
91	550	24	500	197 (≈ 109 µg/mL)	4.3	1.8		CN(C)C(=O)c1ccc(N2CCC(C3CCN(C(=O)[C@](O)(c4ccccc4)C(F)(F)F)CC3)CC2)cc1Cl			
							4	CC(C)(O)CNC(=O)Nc1ccc(C(=O)N2CCN(Cc3ccc(C(O)(C(F)(F)F)C(F)(F)F)cc3)CC2)cc1F	inactive	Active	Toxic
